Measurements: ChEMBL document CHEMBL1914427, “Design, synthesis and biological evaluation of benzo[1.3.2]dithiazolium ylide 1,1-dioxide derivatives as potential dual cyclooxygenase-2/5-lipoxygenase inhibitors” (Bioorg Med Chem, 2011)
Calls of active or inactive are those of the source. The rule behind the calls is not given here.

What was measured:
[1] = target: T1, Polyunsaturated fatty acid 5-lipoxygenase (Homo sapiens) (UniProt P09917); experiment: Inhibition of […] human 5-LOX in human PBML assessed as inhibition of A23187-induced LTB4 production at 10 uM preincubated for 15 mins measured after 15 mins by enzyme immunoassay
T1 sequence (whole entry): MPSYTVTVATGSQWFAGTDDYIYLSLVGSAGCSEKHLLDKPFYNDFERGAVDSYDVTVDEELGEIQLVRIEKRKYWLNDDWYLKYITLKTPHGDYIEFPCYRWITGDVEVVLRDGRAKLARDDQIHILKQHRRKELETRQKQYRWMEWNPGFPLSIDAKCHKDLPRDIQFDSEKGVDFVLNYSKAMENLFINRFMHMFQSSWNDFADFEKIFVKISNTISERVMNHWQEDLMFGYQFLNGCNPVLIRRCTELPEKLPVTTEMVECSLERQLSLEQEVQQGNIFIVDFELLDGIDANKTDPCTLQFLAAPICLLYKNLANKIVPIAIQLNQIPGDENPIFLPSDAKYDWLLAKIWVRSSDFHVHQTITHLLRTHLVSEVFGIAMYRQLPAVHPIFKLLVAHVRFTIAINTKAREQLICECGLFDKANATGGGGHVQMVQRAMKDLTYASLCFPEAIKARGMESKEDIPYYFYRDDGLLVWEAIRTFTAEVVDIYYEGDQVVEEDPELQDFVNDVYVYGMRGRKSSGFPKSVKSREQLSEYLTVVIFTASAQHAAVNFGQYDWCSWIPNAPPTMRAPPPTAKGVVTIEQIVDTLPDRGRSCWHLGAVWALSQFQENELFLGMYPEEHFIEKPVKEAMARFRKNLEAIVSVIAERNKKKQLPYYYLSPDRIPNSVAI
How it was run: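 Human PBML (5 × 10⁶ cells/mL) in HBSS pH 7.4 preincubated with compound 15 min at 37 °C. Calcium ionophore A23187 (30) then added, 15 min at 37 °C, and reaction stopped with 1 N HCl.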

[2] = target: T2, Prostaglandin G/H synthase 2 (Homo sapiens) (UniProt P35354); experiment: Inhibition of human recombinant COX2 expressed in Sf21 cells assessed as conversion of arachidonic acid to PGE2 at 10 uM preincubated for 15 mins measured after 5 mins by enzyme immunoassay
T2 sequence (whole entry): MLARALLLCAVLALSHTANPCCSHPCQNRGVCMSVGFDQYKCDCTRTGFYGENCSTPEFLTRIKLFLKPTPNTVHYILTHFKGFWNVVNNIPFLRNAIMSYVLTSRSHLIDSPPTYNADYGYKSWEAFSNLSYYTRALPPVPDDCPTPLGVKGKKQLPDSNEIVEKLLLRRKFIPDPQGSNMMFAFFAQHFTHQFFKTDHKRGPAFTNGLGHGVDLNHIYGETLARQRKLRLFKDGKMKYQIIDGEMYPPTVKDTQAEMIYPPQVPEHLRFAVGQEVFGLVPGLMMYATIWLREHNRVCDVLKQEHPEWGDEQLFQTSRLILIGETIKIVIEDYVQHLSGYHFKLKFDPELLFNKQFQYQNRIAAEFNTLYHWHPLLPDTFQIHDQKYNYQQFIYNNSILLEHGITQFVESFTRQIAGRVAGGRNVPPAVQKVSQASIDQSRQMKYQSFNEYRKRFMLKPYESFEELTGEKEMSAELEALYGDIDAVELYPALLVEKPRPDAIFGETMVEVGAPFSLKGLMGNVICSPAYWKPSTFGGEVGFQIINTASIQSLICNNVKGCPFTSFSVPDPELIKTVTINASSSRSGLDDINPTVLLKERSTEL
How it was run: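 Human recombinant COX-2 (Sf21-expressed, 0.11 U) preincubated with compound 15 min at 37 °C in Tris–HCl pH 7.7 containing 1 mM glutathione, phenol and hematin. Reaction started with 0.3 arachidonic acid. Run by a contract lab.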

[3] = target: T3, Prostaglandin G/H synthase 2 (Homo sapiens, UniProt P35354); experiment: Inhibition of human recombinant COX2 expressed in Sf21 cells assessed as conversion of arachidonic acid to PGE2 preincubated for 15 mins measured after 5 mins by enzyme immunoassay
T3 sequence (P35354 whole entry): T2 sequence (whole entry)

[4] = target: T4, Polyunsaturated fatty acid 5-lipoxygenase (Homo sapiens, UniProt P09917); experiment: Inhibition of […] human PBML assessed as inhibition of A23187-induced LTB4 production preincubated for 15 mins measured after 15 mins by enzyme immunoassay
T4 sequence (P09917 whole entry): T1 sequence (whole entry)

Rattus norvegicus [5] = experiment: Antiinflammatory activity in ip dosed Wistar rat assessed as inhibition of carrageenan-induced paw edema administered 30 mins before carrageenan challenge measured after 3 hrs; type: functional, organism-based
How it was run: (§1)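 Male Wistar rats, held at 20–24 °C and 50–80% humidity on 12 h light/dark for at least three days, with chow and water unless fasted. Test article given IP at 10, 30 or 100 mg/kg in 1% Tween 80/0.9% NaCl, dosing volume 5 mL/kg, 30 min before intraplantar carrageenan (0.1 mL of 1% suspension) into the right hind paw. Edema read by plethysmometer at 3 h; inhibition taken relative to vehicle group.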

Rattus norvegicus [6] = experiment: Antiinflammatory activity in Wistar rat assessed as inhibition of carrageenan-induced paw edema at 100 mg/kg, ip administered 30 mins before carrageenan challenge measured after 3 hrs relative to vehicle treated control; type: functional; details: route intraperitoneal; how it was run: as §1
Rattus norvegicus [7] = experiment: Antiinflammatory activity in Wistar rat assessed as inhibition of carrageenan-induced paw edema at 10 mg/kg, ip administered 30 mins before carrageenan challenge measured after 3 hrs relative to vehicle treated control; type: functional; details: route intraperitoneal; how it was run: as §1
Rattus norvegicus [8] = experiment: Antiinflammatory activity in Wistar rat assessed as inhibition of carrageenan-induced paw edema at 30 mg/kg, ip administered 30 mins before carrageenan challenge measured after 3 hrs relative to vehicle treated control; type: functional; details: route intraperitoneal; how it was run: as §1

| Structure (SMILES) | inhibition [1] | inhibition [2] | IC50 [4] [µM] | other results |
| --- | --- | --- | --- | --- |
| O=C(O)c1ccc2c(c1)S(=O)(=O)N=S2c1ccc(Br)cc1 (configuration not stated) | 2% | 7% | – | – |
| NS(=O)(=O)c1ccc2c(c1)S(c1ccc(F)cc1F)=NS2(=O)=O (configuration not stated) | inactive | inactive | – | – |
| CC(C)c1ccc(S2=NS(=O)(=O)c3ccc(S(N)(=O)=O)cc32)cc1 (configuration not stated) | 19% | 10% | – | – |
| NS(=O)(=O)c1ccc2c(c1)S(c1ccc(Cl)cc1Cl)=NS2(=O)=O (configuration not stated) | inactive | 9% | – | – |
| NS(=O)(=O)c1ccc2c(c1)S(c1cccc(Br)c1)=NS2(=O)=O (configuration not stated) | 28% | 7% | – | – |
| NS(=O)(=O)c1ccc2c(c1)S(c1ccc(Cl)c(Cl)c1)=NS2(=O)=O (configuration not stated) | inactive | 14% | – | – |
| COc1ccc(S2=NS(=O)(=O)c3ccc(S(N)(=O)=O)cc32)cc1OC (configuration not stated) | inactive | 6% | – | – |
| O=[N+]([O-])c1ccc2c(c1)S(=O)(=O)N=S2c1ccc(C(F)(F)F)cc1 (configuration not stated) | – | – | 3.09 | IC50 [3]: 2.99 µM |
| CC(C)(C)c1ccc(S2=NS(=O)(=O)c3cc([N+](=O)[O-])ccc32)cc1 (configuration not stated) | – | – | 0.3 | IC50 [3]: 0.27 µM; inhibition (Rattus norvegicus [5]): Dose-dependent effect; inhibition in vivo at 100 mg/kg (Rattus norvegicus [6]): 65%; inhibition in vivo at 10 mg/kg (Rattus norvegicus [7]): 14%; inhibition in vivo at 30 mg/kg (Rattus norvegicus [8]): 27% |
| CC(C)c1ccc(S2=NS(=O)(=O)c3cc([N+](=O)[O-])ccc32)cc1 (configuration not stated) | – | – | 0.36 | IC50 [3]: 0.73 µM |
| COc1cc(OC)cc(OCCS2=NS(=O)(=O)c3cc([N+](=O)[O-])ccc32)c1 (configuration not stated) | – | 35% | 3.7 | – |
| Cc1ccc(S2=NS(=O)(=O)c3ccc(S(N)(=O)=O)cc32)c(C)c1 (configuration not stated) | inactive | inactive | – | – |
| O=[N+]([O-])c1ccc2c(c1)S(=O)(=O)N=S2c1ccncc1 (configuration not stated) | 17% | 15% | – | – |
| CC(C)c1ccc(S2=NS(=O)(=O)c3cc(S(N)(=O)=O)ccc32)cc1 (configuration not stated) | 42% | 44% | – | – |
| COc1ccc(S2=NS(=O)(=O)c3cc([N+](=O)[O-])ccc32)cc1OC (configuration not stated) | – | 15% | 0.68 | – |
| COC1(c2cc(F)cc(OCCS3=NS(=O)(=O)c4cc([N+](=O)[O-])ccc43)c2)CCOCC1 (configuration not stated) | 25% | 25% | – | – |
| NS(=O)(=O)c1ccc2c(c1)S(=O)(=O)N=S2c1ccc(-c2ccccc2)cc1 (configuration not stated) | – | 31% | 3.45 | – |
| NS(=O)(=O)c1ccc2c(c1)S(=O)(=O)N=S2c1ccc(Br)cc1 (configuration not stated) | – | 0% | 91.1 | – |
| O=S1(=O)N=C(c2ccc(Br)cc2)c2ccccc21 | 11% | 0% | – | – |
| NC(=O)c1ccc2c(c1)S(=O)(=O)N=S2c1ccc(Br)cc1 (configuration not stated) | 15% | 0% | – | – |
| Cc1ccc2c(c1)S(=O)(=O)N=S2c1ccc(Br)cc1 (configuration not stated) | – | 14% | 6.05 | – |

| Structure (SMILES) | inhibition [1] | inhibition [2] | IC50 [4] [µM] | other results |
| --- | --- | --- | --- | --- |
| NS(=O)(=O)c1ccc2c(c1)S(c1ccc(C(F)(F)F)cc1)=NS2(=O)=O (configuration not stated) | 37% | inactive | – | – |
| COC(=O)c1ccc2c(c1)S(=O)(=O)N=S2c1ccc(Br)cc1 (configuration not stated) | – | 33% | 4.1 | – |
| CC(C)(C)c1ccc(S2=NS(=O)(=O)c3ccc(S(N)(=O)=O)cc32)cc1 (configuration not stated) | 25% | inactive | – | – |
| CC(C)(C)c1ccc(S2=NS(=O)(=O)c3cc(S(N)(=O)=O)ccc32)cc1 (configuration not stated) | 23% | 21% | – | – |
| CCc1ccc(S2=NS(=O)(=O)c3cc([N+](=O)[O-])ccc32)cc1 (configuration not stated) | – | – | 0.18 | IC50 [3]: 1.7 µM |
| CCc1ccc(C2=NS(=O)(=O)c3cc(S(N)(=O)=O)ccc32)cc1 | 8% | 0% | – | – |
| COc1ccc(S2=NS(=O)(=O)c3ccc(S(N)(=O)=O)cc32)cc1 (configuration not stated) | 21% | inactive | – | – |
| O=S1(=O)N=S(c2ccccc2)c2ccccc21 (configuration not stated) | 14% | 0% | – | – |
| NS(=O)(=O)c1ccc2c(c1)S(c1ccc(Br)cc1)=NS2(=O)=O (configuration not stated) | 14% | – | – | – |
| COc1ccc(S2=NS(=O)(=O)c3cc([N+](=O)[O-])ccc32)cc1 (configuration not stated) | – | – | 0.35 | IC50 [3]: 0.88 µM |
| Cc1ccc(S2=NS(=O)(=O)c3ccc(S(N)(=O)=O)cc32)cc1 (configuration not stated) | 9% | 2% | – | – |
| NS(=O)(=O)c1ccc2c(c1)S(c1ccc(Cl)cc1)=NS2(=O)=O (configuration not stated) | 19% | inactive | – | – |
| NS(=O)(=O)c1cc2c(cc1Cl)S(c1ccc(Br)cc1)=NS2(=O)=O (configuration not stated) | – | – | 25.8 | IC50 [3]: 2.3 µM |
| O=[N+]([O-])c1ccc2c(c1)S(=O)(=O)N=S2c1ccc(-c2ccccc2)cc1 (configuration not stated) | – | – | 0.15 | IC50 [3]: 0.5 µM |
| CCc1ccc(S2=NS(=O)(=O)c3cc(S(C)(=O)=O)ccc32)cc1 (configuration not stated) | 35% | 43% | – | – |
| Cc1ccc(C2=NS(=O)(=O)c3ccccc32)cc1 | 9% | 16% | – | – |
| CS(=O)(=O)c1ccc2c(c1)S(=O)(=O)N=S2c1ccc(Br)cc1 (configuration not stated) | – | – | 13.5 | IC50 [3]: 1.8 µM |
| Cc1ccc(S2=NS(=O)(=O)c3ccc(S(N)(=O)=O)cc32)cc1C (configuration not stated) | inactive | 15% | – | – |
| CCc1ccc(S2=NS(=O)(=O)c3ccc(S(N)(=O)=O)cc32)cc1 (configuration not stated) | 7% | inactive | – | – |
| O=S1(=O)N=S(c2ccc(Br)cc2)c2ccccc21 (configuration not stated) | 33% | 2% | – | – |
| NS(=O)(=O)c1ccc2c(c1)S(c1ccc(F)cc1)=NS2(=O)=O (configuration not stated) | 9% | 2% | – | – |
